{
  "source": "paper PMC2583325",
  "about": "(Insect biochemistry and molecular biology, 2008)",
  "key": {"AM-33": {"target": "T1, AM-33 (Argas monolakensis, UniProt Q09JW0)", "T1 sequence (Q09JW0 19-179)": "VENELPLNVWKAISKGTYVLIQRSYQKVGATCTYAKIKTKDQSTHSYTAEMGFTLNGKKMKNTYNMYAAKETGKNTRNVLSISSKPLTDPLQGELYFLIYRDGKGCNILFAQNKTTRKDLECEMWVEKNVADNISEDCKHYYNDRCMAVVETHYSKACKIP", "assay": "isothermal titration calorimetry", "assay_type": "binding", "method_in_brief": "(§1)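 Recombinantly expressed tick salivary lipocalin, checked for quality, in isothermal titration calorimetry on a VP-ITC instrument. Protein at 2 µM titrated against 20 µM lipid-derived ligand (fatty acid, leukotrienes, thromboxane analogues, prostaglandin, PAF) unless otherwise indicated. Stoichiometry (N), KD, ΔH and TΔS fitted per titration; S.E.M. is deviation of the data from the fit.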"}, "TSGP4": {"target": "T2, TSGP4 (Ornithodoros kalahariensis, UniProt Q8I9T9)", "T2 sequence (Q8I9T9 21-176)": "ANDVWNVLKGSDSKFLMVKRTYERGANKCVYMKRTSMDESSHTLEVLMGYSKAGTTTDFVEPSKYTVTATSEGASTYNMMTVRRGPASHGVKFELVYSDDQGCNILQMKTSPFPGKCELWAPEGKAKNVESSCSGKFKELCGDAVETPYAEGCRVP", "assay": "isothermal titration calorimetry", "assay_type": "binding", "method_in_brief": "as §1"}},
  "data": [
    {"smiles": "CCCCC/C=C\\C/C=C\\C/C=C\\C/C=C\\CCCC(=O)O", "note": "[Arachidonic acid]", "values": [
      {"measurement": "Kd", "setting": "AM-33", "value": "613 ± 198", "unit": "nM"},
      {"measurement": "Kd", "setting": "TSGP4", "value": "155 ± 43", "unit": "nM"}
    ]},
    {"smiles": "CCCCC/C=C\\C[C@@H](O)/C=C/C=C/C=C\\[C@@H](O)CCCC(=O)O", "note": "[LTB4]", "values": [
      {"measurement": "Kd", "setting": "AM-33", "value": "587 ± 286", "unit": "nM"},
      {"measurement": "Kd", "setting": "TSGP4", "value": "1000 ± 476", "unit": "nM"}
    ]},
    {"smiles": "CCCCC/C=C\\C\\C=C/C=C/C=C/[C@@H](SC[C@H](NC(=O)CC[C@H](N)C(=O)O)C(=O)NCC(=O)O)[C@@H](O)CCCC(=O)O", "note": "[LTC4]", "values": [
      {"measurement": "Kd", "setting": "AM-33", "value": "2.2 ± 0.4", "unit": "nM"},
      {"measurement": "Kd", "setting": "TSGP4", "value": "≤ 2", "unit": "nM"}
    ]},
    {"smiles": "CCCCC/C=C\\C\\C=C/C=C/C=C/[C@@H](SC[C@H](N)C(=O)NCC(=O)O)[C@@H](O)CCCC(=O)O", "note": "[LTD4]", "values": [
      {"measurement": "Kd", "setting": "AM-33", "value": "≤ 2", "unit": "nM"},
      {"measurement": "Kd", "setting": "TSGP4", "value": "≤ 2", "unit": "nM"}
    ]},
    {"smiles": "CCCCC/C=C\\C\\C=C/C=C/C=C/[C@@H](SC[C@H](N)C(=O)O)[C@@H](O)CCCC(=O)O", "note": "[LTE4]", "values": [
      {"measurement": "Kd", "setting": "AM-33", "value": "68 ± 6.6", "unit": "nM"},
      {"measurement": "Kd", "setting": "TSGP4", "value": "10.8 ± 2", "unit": "nM"}
    ]}
  ]
}
